In ChEMBL document CHEMBL4152320, “Discovery and development of novel salicylate synthase (MbtI) furanic inhibitors as antitubercular agents” (Eur J Med Chem, 2018):
Calls of active or inactive are those of the source. The rule behind the calls is not given here.

Key:
[1] = tested on: Mycobacterium tuberculosis variant bovis BCG; assay: Inhibition of Mycobacterium bovis BCG salicylate synthase assessed as removal of iron after 15 days by CAS assay
Outline: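 Same BCG culture in chelated Sauton's with compound, 15 days at 37 °C. Supernatant mixed 1:1 with Universal CAS solution, 10 min room temperature, A630 read; siderophore units = (Ar − As)/Ar × 100, Ar being blank medium with CAS.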

[2] = tested on: Mycobacterium tuberculosis variant bovis BCG; assay: Inhibition of Mycobacterium bovis BCG salicylate synthase assessed as reduction in mycobactin production after 15 days
Outline: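 M. bovis BCG grown in 7H9, subcultured in chelated Sauton's, diluted 1:1000 into chelated Sauton's with sub-lethal compound concentrations; 15 days at 37 °C. Pelleted cells extracted in ethanol overnight, 0.1 M FeCl3 in ethanol added until colour stable, 1 h room temperature; mycobactins isolated and quantified.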

O=C(O)c1ccc(-c2ccc([N+](=O)[O-])cc2)o1 was tested, and the inhibition [1] was “Dose-dependent effect” and the inhibition [2] was “Active”.
